# From ChEMBL document CHEMBL3352171, “Synthesis and biological evaluation of andrographolide analogues as anti-cancer agents” (Eur J Med Chem, 2014)
# Active and inactive are the calls of the source. The rule behind the calls is not given here.
# Key:
# HEK293 [1] = test: Increase in PARP cleavage in HEK293 cells at LC50 level after 48 hrs by Western blot method; format: functional, cell-based; conditions: Homo sapiens
# HEK293 [2] = test: Induction of apoptosis in HEK293 cells at 20 uM after 48 hrs by propidium iodide staining based flow cytometry relative to untreated control; format: functional, Homo sapiens
# Calf thymus DNA [3] = test: Binding affinity to calf thymus DNA assessed as reduction of DNA absorption band at 260 nanometer at 3.33 to 20 uM after 2 hrs by UV-visible absorption spectroscopy; format: nucleic-acid assay; conditions: Bos taurus
# Outline: (§1)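 CT-DNA at fixed […] in 50 mM Tris-HCl/NaCl pH 7.5, incubated with compound for 2 h at 37 °C, scanned 200–400 nm after dilution. Spectra normalized at 230 nm. Fraction bound q from absorbance near 260 nm; Boltzmann fit, Kb as reciprocal of half-saturation concentration.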
# HEK293 [4] = test: Increase in PARP cleavage in p53 deficient HEK293 cells at LC50 level after 48 hrs by Western blot method; format: functional, cell-based; conditions: Homo sapiens
# HEK293 [5] = test: Increase in p53 expression in p53 deficient HEK293 cells at LC50 level after 48 hrs by Western blot method; format: functional, cell-based; conditions: Homo sapiens
# HEK293 [6] = test: Induction of apoptosis in HEK293 cells at 20 uM after 48 hrs by propidium iodide staining based flow cytometry (reference value: 24.26 +/- 0.8%); format: functional, Homo sapiens
# HEK293 [7] = test: Induction of cell death in HEK293 cells at 15 to 20 uM after 48 hrs by DAPI staining based fluorescence microscopy; format: functional; conditions: Homo sapiens
# HEK293 [8] = test: Induction of cell cycle arrest in HEK293 cells assessed as accumulation at G1 phase at 10 uM after 48 hrs by propidium iodide staining based flow cytometry (reference value: 53.21 +/- 0.8%); format: functional, Homo sapiens
# MCF7 = test: Cytotoxicity against human MCF7 cells after 48 hrs by MTT assay; format: functional; conditions: MCF7, 48 h, read-out: LC50 (the source's name)
# Outline: (§2)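 Cells seeded at 10,000 per well and exposed to increasing compound concentrations for 48 h. After a PBS wash, MTT (2.5 mg/mL) was added for 6 h at 37 °C, then detergent (10% NP-40, 4 mM HCl), and absorbance was read at 570 nm. LC50 is the concentration causing 50% cell death. Values are means of three independent experiments.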
# Calf thymus DNA [9] = test: Binding affinity to calf thymus DNA at 3.33 to 20 uM after 2 hrs by UV-visible absorption spectroscopy; format: nucleic-acid assay; conditions: Bos taurus; outline: as §1
# HEK293 [10] = test: Increase in Bax expression in HEK293 cells at LC50 level after 48 hrs by Western blot method; format: functional, cell-based; conditions: Homo sapiens
# [11] = Hydrolysis half life in pH 7.4 PBS buffer assessed as andrographolide formation by HPLC method; format: physicochemical
# HEK293 [12] = test: Cytotoxicity against HEK293 cells after 48 hrs by MTT assay; format: functional; conditions: Homo sapiens, HEK293, 48 h; read-out: LC50 (the source's name); outline: as §2
# HEK293 [13] = test: Reduction in NFkappaB expression in p53 deficient HEK293 cells at LC50 level after 48 hrs by Western blot method; format: functional, cell-based; conditions: Homo sapiens
# HEK293 [14] = test: Induction of cell cycle arrest in HEK293 cells assessed as accumulation at G2/M phase at 10 uM after 48 hrs by propidium iodide staining based flow cytometry (reference value: 2.63 +/- 0.7%); format: functional, Homo sapiens
# [15] = target: T1, Nuclear factor NF-kappa-B complex (Homo sapiens) (UniProt Q00653+P19838+Q04206); test: Inhibition of NFkappaB (unknown origin) expressed in HEK293 cells assessed as reduction in transcriptional activity at 5 uM after 48 hrs by luciferase reporter gene assay; format: cell-based
# T1 sequence (P19838 whole entry, looked up): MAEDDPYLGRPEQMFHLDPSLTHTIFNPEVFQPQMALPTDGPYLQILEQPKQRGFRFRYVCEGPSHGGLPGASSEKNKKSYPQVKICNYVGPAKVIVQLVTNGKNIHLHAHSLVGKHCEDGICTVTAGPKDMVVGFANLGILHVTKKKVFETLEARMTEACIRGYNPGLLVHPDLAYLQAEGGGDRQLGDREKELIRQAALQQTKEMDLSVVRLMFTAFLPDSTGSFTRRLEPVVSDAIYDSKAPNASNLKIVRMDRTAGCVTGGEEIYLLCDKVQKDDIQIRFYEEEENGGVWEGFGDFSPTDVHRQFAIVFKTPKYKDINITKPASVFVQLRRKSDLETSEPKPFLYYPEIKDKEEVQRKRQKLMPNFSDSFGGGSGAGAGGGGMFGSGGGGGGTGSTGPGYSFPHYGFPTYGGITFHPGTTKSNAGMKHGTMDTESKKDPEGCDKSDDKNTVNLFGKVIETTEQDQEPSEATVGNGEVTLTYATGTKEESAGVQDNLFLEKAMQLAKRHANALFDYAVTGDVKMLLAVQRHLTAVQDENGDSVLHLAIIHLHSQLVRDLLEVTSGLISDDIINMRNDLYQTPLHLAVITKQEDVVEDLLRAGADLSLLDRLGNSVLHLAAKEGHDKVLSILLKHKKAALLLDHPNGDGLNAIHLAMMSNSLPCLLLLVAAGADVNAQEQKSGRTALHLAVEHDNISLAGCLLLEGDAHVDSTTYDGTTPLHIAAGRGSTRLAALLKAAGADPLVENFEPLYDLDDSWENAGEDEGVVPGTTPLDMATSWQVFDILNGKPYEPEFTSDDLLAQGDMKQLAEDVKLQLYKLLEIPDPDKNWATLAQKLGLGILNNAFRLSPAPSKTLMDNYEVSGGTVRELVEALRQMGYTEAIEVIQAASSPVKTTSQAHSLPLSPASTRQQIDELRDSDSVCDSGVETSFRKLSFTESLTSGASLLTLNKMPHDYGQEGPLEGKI
# T1 sequence (Q00653 whole entry, looked up): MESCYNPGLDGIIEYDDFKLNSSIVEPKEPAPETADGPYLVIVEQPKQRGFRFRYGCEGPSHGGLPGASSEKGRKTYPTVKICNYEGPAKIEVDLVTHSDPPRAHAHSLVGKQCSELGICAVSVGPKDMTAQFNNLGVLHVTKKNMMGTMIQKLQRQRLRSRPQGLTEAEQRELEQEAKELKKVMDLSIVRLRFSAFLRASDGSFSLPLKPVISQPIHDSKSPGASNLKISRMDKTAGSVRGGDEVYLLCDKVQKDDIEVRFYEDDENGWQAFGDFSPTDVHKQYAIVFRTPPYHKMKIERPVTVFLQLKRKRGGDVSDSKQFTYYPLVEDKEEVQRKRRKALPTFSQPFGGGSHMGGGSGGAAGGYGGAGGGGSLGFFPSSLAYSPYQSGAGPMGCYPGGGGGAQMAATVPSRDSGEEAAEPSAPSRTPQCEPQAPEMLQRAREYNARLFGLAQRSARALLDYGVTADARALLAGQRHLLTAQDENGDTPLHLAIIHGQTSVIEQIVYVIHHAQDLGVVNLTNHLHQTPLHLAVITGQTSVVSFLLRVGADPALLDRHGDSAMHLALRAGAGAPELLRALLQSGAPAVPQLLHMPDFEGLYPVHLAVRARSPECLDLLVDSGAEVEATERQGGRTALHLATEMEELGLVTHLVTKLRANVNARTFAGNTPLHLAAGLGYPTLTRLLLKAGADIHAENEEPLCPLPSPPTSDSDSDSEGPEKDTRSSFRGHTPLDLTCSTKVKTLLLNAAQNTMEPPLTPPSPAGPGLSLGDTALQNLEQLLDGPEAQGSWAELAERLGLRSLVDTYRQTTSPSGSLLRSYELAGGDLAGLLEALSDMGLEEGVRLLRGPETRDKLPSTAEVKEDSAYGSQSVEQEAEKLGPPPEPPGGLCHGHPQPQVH
# T1 sequence (Q04206 whole entry, looked up): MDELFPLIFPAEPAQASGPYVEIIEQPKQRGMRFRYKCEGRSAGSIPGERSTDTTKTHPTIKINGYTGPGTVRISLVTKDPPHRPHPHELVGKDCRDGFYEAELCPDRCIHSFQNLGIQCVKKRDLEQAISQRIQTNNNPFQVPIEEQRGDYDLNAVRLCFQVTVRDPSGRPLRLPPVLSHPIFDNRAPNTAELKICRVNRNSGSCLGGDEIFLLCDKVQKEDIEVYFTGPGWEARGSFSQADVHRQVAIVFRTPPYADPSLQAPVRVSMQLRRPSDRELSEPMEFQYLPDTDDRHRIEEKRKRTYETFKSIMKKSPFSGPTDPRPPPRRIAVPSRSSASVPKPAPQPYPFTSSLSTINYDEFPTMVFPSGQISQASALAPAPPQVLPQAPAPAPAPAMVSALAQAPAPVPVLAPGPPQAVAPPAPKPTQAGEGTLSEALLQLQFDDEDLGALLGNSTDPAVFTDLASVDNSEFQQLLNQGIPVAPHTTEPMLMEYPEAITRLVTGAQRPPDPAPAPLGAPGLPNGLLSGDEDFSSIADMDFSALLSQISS
# Outline: (§3)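 HEK-293 at 70% confluence transfected by calcium phosphate with NF-kB luciferase ([…]) and b-Gal ([…]) plasmids, 6–8 h, then fresh serum medium 12 h; treated 48 h, lysed, luciferase read and normalized to b-galactosidase. Three independent experiments.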
# HEK293 [16] = test: Reduction in Bcl-xL expression in HEK293 cells at LC50 level after 48 hrs by Western blot method; format: functional, cell-based; conditions: Homo sapiens
# HEK293 [17] = test: Induction of apoptosis in HEK293 cells at 5 to 20 uM after 48 hrs by DAPI staining based fluorescence microscopy; format: functional, cell-based; conditions: Homo sapiens
# HEK293 [18] = test: Induction of apoptosis in HEK293 cells at 15 uM after 48 hrs by propidium iodide staining based flow cytometry (reference value: 24.26 +/- 0.8%); format: functional, Homo sapiens
# HEK293 [19] = test: Induction of cell cycle arrest in HEK293 cells assessed as accumulation at S phase at 5 uM after 48 hrs by propidium iodide staining based flow cytometry (reference value: 19.9 +/- 0.5%); format: functional, Homo sapiens
# HEK293 [20] = test: Induction of cell cycle arrest in HEK293 cells assessed as accumulation at G2/M phase at 15 uM after 48 hrs by propidium iodide staining based flow cytometry (reference value: 2.63 +/- 0.7%); format: functional, Homo sapiens
# HEK293 [21] = test: Induction of cell cycle arrest in HEK293 cells assessed as accumulation at G1 phase at 20 uM after 48 hrs by propidium iodide staining based flow cytometry (reference value: 53.21 +/- 0.8%); format: functional, Homo sapiens
# HEK293 [22] = test: Induction of apoptosis in HEK293 cells assessed as apoptotic nuclei formation at 5 uM after 48 hrs by DAPI staining based fluorescence microscopy; format: functional, cell-based; conditions: Homo sapiens
# HEK293 [23] = test: Induction of cell cycle arrest in HEK293 cells assessed as accumulation at S phase at 20 uM after 48 hrs by propidium iodide staining based flow cytometry (reference value: 19.9 +/- 0.5%); format: functional, Homo sapiens
# Vero = test: Cytotoxicity against african green monkey Vero cells after 48 hrs by MTT assay; format: cell-based; conditions: chlorocebus sabaeus; outline: as §2
# HEK293 [24] = test: Induction of cell cycle arrest in HEK293 cells assessed as accumulation at G2/M phase at 20 uM after 48 hrs by propidium iodide staining based flow cytometry (reference value: 2.63 +/- 0.7%); format: functional, Homo sapiens
# [25] = Drug hydrolysis in pH 7.4 PBS buffer assessed as first order rate constant for andrographolide formation by HPLC method; format: physicochemical
# Outline: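 Compound in PBS pH 7.4 without enzyme; unreacted parent quantified by HPLC at time intervals. Decay fitted to first-order rate equation to give rate constant and half-life.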
# [26] = target: T1, Nuclear factor NF-kappa-B complex (Homo sapiens); test: Inhibition of NFkappaB (unknown origin) expressed in HEK293 cells assessed as reduction in transcriptional activity after 48 hrs by luciferase reporter gene assay; format: cell-based; outline: as §3
# [27] = Binding affinity to GC-28 DNA (unknown origin) minor groove by DAPI staining based spectrophotometry
# Outline: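 DAPI–DNA complex fluorescence read at 460 nm emission band; test compound added to the preformed complex and loss of fluorescence followed.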
# HEK293 [28] = test: Increase in Bax expression in p53 deficient HEK293 cells at LC50 level after 48 hrs by Western blot method; format: functional, cell-based; conditions: Homo sapiens
# HEK293 [29] = test: Increase in p53 expression in HEK293 cells at LC50 level after 48 hrs by Western blot method; format: functional, cell-based; conditions: Homo sapiens
# HEK293 [30] = test: Increase in caspase-3 expression in HEK293 cells at LC50 level after 48 hrs by immunocytochemistry; format: functional, cell-based; conditions: Homo sapiens
# HEK293 [31] = test: Induction of cell cycle arrest in HEK293 cells assessed as accumulation at G1 phase at 15 uM after 48 hrs by propidium iodide staining based flow cytometry (reference value: 53.21 +/- 0.8%); format: functional, Homo sapiens
# HEK293 [32] = test: Induction of apoptosis in HEK293 cells at 5 uM after 48 hrs by propidium iodide staining based flow cytometry (reference value: 24.26 +/- 0.8%); format: functional, Homo sapiens
smiles,measurement,setting,value
C=C1CC[C@@H]2[C@](C)(CO)[C@H](O)CC[C@@]2(C)[C@@H]1C/C=C1/C(=O)OC[C@H]1OC(=O)CI,Activity,HEK293 [1],Active
same,fold change (FC),HEK293 [2],>5
same,Activity,Calf thymus DNA [3],Active
same,Activity,HEK293 [4],inactive
same,Activity,HEK293 [5],inactive
same,Activity,HEK293 [6],89.69%
same,Activity,HEK293 [7],Active
same,Activity,HEK293 [8],15.6%
same,CC50,MCF7,6 µM
same,Kb,Calf thymus DNA [9],2.5 ×10⁵ /M
same,Activity,HEK293 [10],Active
same,t1/2,[11],35 min
same,CC50,HEK293 [12],8 µM
same,Activity,HEK293 [13],inactive
same,Activity,HEK293 [14],2.74%
same,fold change (FC),[15],5
same,Activity,HEK293 [16],Active
same,Activity,HEK293 [17],Dose-dependent effect
same,Activity,HEK293 [18],78.5%
same,Activity,HEK293 [19],9.21%
same,Activity,HEK293 [20],1.28%
same,Activity,HEK293 [21],7.96%
same,Activity,HEK293 [22],Active
same,Activity,HEK293 [23],1.66%
same,LC50,Vero,45 µM
same,Activity,HEK293 [24],0.69%
same,K,[25],0.02 min⁻¹
same,inhibition,[26],Dose-dependent effect
same,Activity,[27],Active
same,Activity,HEK293 [28],inactive
same,Activity,HEK293 [29],Active
same,Activity,HEK293 [30],Active
same,Activity,HEK293 [31],14.8%
same,Activity,HEK293 [32],43.09%
